Structures are written as SMILES. Calls of active or inactive are those of the source. The rule behind the calls is not given here. Where only a bound is given, the exact number is not on record here.

Series [1] concerns the target T1, Protein deacetylase HDAC6 (Homo sapiens) (UniProt Q9UBN7).
T1 sequence (whole entry): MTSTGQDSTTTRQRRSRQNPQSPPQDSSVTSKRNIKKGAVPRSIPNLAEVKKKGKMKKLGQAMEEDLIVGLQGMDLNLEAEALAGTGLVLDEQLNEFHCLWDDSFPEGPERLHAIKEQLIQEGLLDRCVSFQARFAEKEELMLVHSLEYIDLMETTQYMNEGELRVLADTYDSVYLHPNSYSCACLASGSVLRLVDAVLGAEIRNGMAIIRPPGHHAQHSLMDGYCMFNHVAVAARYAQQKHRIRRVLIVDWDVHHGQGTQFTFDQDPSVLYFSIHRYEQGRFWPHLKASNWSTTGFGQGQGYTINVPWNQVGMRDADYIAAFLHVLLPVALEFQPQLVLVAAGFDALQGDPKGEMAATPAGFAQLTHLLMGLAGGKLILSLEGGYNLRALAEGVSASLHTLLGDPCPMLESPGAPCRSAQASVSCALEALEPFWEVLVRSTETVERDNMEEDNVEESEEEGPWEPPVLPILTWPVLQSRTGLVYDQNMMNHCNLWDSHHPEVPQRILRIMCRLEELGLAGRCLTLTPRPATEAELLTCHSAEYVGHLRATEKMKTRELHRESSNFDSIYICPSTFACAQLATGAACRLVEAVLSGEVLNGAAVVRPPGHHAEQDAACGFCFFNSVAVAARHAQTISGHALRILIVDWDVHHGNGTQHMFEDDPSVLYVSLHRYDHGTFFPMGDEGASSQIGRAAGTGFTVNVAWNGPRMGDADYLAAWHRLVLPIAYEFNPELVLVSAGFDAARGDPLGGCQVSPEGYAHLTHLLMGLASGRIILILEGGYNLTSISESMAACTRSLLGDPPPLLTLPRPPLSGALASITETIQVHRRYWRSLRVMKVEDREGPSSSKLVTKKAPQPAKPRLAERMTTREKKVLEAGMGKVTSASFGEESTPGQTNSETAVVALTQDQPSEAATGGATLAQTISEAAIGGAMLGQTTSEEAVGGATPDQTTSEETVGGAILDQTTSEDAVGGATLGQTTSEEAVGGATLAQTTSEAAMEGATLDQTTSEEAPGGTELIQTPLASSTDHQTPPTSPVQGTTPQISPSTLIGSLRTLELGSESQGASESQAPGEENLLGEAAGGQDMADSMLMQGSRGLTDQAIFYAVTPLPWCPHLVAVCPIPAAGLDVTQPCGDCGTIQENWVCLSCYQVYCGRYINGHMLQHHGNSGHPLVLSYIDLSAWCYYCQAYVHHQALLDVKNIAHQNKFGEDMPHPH
The experiment in a line: Inhibition of HDAC6 in human MV4-11 cells assessed as increase in acetylation of alpha tubulin at 0.5 uM measured after 6 hrs by Western blot assay relative to histone H3 acetylation. In kind it is cell-based. The method in brief:
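MV4-11 cells were exposed to a range of concentrations for 6 h. Protein extracts were run on SDS-PAGE and immunoblotted for acetylated α-tubulin, acetylated histone H3 and acetylated histone H4, with HSC70 as the loading reference. A representative blot of three independent experiments is shown.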
(In general: In western blotting, separated proteins are transferred to a membrane and probed.)

Series [2] is described as follows: Glutathione reactivity at pH 7.4 assessed as compound remaining measured after 30 mins by LC-MS/MS method. In kind it is physicochemical. As to conditions: glutathione solution, read-out: Stabilty.
In series [3] the target is T2, Polyamine deacetylase HDAC10 (Homo sapiens, UniProt Q969S8).
T2 sequence (Q969S8 whole entry): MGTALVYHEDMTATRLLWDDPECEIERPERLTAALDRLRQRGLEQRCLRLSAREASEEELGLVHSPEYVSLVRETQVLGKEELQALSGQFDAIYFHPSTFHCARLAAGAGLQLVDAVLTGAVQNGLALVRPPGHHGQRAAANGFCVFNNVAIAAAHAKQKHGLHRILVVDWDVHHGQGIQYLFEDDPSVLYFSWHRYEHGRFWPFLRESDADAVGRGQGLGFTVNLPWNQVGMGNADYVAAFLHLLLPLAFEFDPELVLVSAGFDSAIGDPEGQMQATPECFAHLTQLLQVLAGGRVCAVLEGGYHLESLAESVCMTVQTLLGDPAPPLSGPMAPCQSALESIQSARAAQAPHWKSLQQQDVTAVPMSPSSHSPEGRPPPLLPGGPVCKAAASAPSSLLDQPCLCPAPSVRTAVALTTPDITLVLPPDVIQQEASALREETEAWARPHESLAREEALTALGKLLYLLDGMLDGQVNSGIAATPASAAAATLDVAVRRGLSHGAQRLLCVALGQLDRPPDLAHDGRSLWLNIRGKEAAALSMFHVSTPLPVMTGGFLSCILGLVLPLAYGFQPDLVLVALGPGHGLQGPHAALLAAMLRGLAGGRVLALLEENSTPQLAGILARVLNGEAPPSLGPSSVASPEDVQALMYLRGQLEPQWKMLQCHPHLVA
The experiment in a line: Inhibition of recombinant full length human HDAC10 expressed in SF9 baculovirus using FAM- labelled acetylated peptide as substrate measured by Electrophoretic mobility shift assay. Background: A gel shift assay detects complexes by their altered migration in electrophoresis.

As a reminder, the IC50 is the point on the concentration scale where inhibition reaches its midpoint. With `O=C(NO)c1ccc(CNC(=O)c2c(F)c(F)c(F)c(F)c2F)cc1`, the inhibition entry in series [1] is “Active”. Also, the remaining at 0.5 h in series [2] stood at 96.4%. The IC50 in series [3] was more than 1000 nM.

The values above are taken from ChEMBL document CHEMBL4706499, “PTG-0861: A novel HDAC6-selective inhibitor as a therapeutic strategy in acute myeloid leukaemia” (Eur J Med Chem, 2020).
